Bioassay records as filed in PubChem.
PDI inh: blocks human protein disulfide isomerase activity. PDI insulin aggregation turbidity, A650, 90 min. inhibition, % at 10 µM. 0.052% of 350,000 active;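 active means mean inhibition across replicates of 30% or more, whatever share of single replicates reach that level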
FN deposit inh: fibronectin deposition inhibition. AH1F fibroblasts, Alexa488-fibronectin deposition fluorescence, overnight. inhibition, % at 12.6 µM. 0.086% of 350,000 active. AID 743247;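 active means mean inhibition across replicates of 30% or more, regardless of how many single replicates reach that level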;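 further: positive control wells lacked labelled fibronectin entirely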
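Material: AH1F fibroblasts assembling fluorescent fibronectin matrix; amount: 10000 AH1F cells/well; medium: DMEM, 2% serum; reagent: Alexa488-fibronectin, 24 nM final in well; dosing: single compound dose, delivered by pin transfer; incubation: 1 h adhesion, overnight exposure; detection: fluorescence after three HBSS washes, excitation 485 nm, emission 525 nm; measure: fibronectin deposition inhibition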
AF4-AF9 inh: blocks AF4 peptide binding to human AF9; P42568; inhibition, % at 10 µM; AID 651704; 0.47% of 350,000 active; AlphaScreen, biotin-AF4 peptide binding to FLAG-AF9;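 active means every replicate reaching a set inhibition limit, whatever the replicate mean, cut at about 25% in these data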;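 further: 0% = plate neutral control median and 100% = total signal loss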
Target sequence (P42568 whole entry, looked up): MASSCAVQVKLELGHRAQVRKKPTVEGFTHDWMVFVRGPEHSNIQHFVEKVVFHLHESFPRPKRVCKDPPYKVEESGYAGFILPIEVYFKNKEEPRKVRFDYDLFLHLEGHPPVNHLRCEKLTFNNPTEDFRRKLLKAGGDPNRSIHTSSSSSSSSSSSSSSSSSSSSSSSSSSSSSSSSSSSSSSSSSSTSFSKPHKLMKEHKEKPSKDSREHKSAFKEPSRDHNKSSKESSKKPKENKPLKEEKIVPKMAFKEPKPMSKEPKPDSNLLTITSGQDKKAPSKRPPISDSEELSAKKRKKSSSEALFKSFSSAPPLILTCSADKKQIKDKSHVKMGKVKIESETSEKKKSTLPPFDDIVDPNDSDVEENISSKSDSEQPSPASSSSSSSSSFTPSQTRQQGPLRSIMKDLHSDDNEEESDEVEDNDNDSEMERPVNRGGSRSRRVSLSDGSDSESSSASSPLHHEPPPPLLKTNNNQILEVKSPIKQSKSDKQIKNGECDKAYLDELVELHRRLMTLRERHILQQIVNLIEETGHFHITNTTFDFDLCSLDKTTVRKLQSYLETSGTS
ERp5 inh: blocks human ERp5 reductase activity on insulin. inhibition, % at 9.99 µM. 0.05% of 350,000 active. AID 651711. ERp5 insulin aggregation, absorbance 650 nm, 90 min. Q15084;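 active means mean replicate inhibition above about 25%, with every replicate also reaching it, limit read from the data, passing the limit was not always enough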
ARNT-TACC3 inh: disrupts binding between human ARNT and TACC3 | AlphaScreen His-ARNT PAS-B/GST-TACC3 binding, luminescence; TACC3 fragment carries E629A point mutation | AID 623870 | Q9Y6A5 | inhibition, % at 9.99 µM | 0.66% of 390,000 active;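 active means mean inhibition of replicates at least 50% and at least half of replicates each reaching 50%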;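 further: 0% = complete ARNT plus TACC3 wells and 100% = ARNT alone without TACC3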
FGF22 binding: binders of recombinant human FGF22 by thermal shift | Q9HCT0 | SYPRO orange fluorescence; percent of sucrose octasulfate shift, DMSO zero | activity (Tm shift, normalised), % at 9.99 µM | 1.5% of 340,000 active | AID 651658;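 active means mean Tm shift, scaled 0 neutral to 100 positive control, at about 1.3% or above, every replicate too, limit read from the data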
Target sequence (Q9HCT0 whole entry, looked up): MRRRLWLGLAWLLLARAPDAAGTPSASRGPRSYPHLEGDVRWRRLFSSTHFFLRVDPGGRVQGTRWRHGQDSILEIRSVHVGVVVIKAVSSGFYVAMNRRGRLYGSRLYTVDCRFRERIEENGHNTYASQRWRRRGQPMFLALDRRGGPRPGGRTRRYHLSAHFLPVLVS
AlphaScreen ctr: AlphaScreen artifact in ARNT/TACC3 counter-screen. AC50, µM (doses to about 68 µM), for inactives: at the highest dose activity change, negative = signal decrease. 50% of 1,200 active. His-ARNT PASB-GST AlphaScreen artifact counter-screen, luminescence. shares compounds with ARNT-TACC3 inh;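 active means every separate test run was called active for a drop in luminescence, with AC50 within twice the top valid dose, actives reach about 71 µM in these data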
* hit, by the source's call; x = no result shown; + = active, no number; ! = not active in a repeat; [ ] = another dose, or the depositor's remark. Compounds with a hit are over-represented: about 2.1% of the library has one in this group of screens.

SMILES | PDI inh | FN deposit inh | AF4-AF9 inh | ERp5 inh | ARNT-TACC3 inh | FGF22 binding | AlphaScreen ctr
COc1ccc(C(=O)Nc2ccc(S(=O)(=O)Nc3nccnc3OC)cc2)cc1 | 2.7 | 10.2 | x | x | 27.1 | x | x
CN1c2ccc(-c3ccccc3)cc2[C@@H]2[C@@H](CCN2C(=O)c2ccccc2)[C@@H]1CO | x | -15.9 | 6.9 | 3.5 | -8.1 | -0.6 | x
CN(C)S(=O)(=O)c1cccc(NC(=O)CSc2cccc3cccnc23)c1 | 17.1 | -1.8 | 2.3 | 2.7 | 64.5* | -0.1 | 11.8µM*
O=[N+]([O-])c1ccc(N2CCN(c3ccc(F)cc3)CC2)cc1 | 7.1 | -1.1 | -1.6 | 2.7 | 0.3 | 0.0 | x
Cc1cccc(C(=O)Nc2nnc(-c3cccnc3)o2)c1 | -3.0 | x | 0.7 | 0.6 | 58.9* | 0.1 | -34.7%
CCCCCc1cc(=O)oc2c(C(CCN(CC)CC)c3ccc(N(C)C)cc3)c(OC)cc(OC)c12 (stereo not given) | 8.8 | 13.5 | 51.8* | 3.6 | 50.3* | -0.3 | 12.3µM*
C[C@H]1CN([C@@H](C)CO)S(=O)(=O)c2ccc(-c3cccc(F)c3)cc2O[C@@H]1CN(C)C(=O)C1CC1 | x | -5.9 | -1.9 | -0.5 | -1.5 | -0.2 | x
CC1=Nn2c(nnc2-c2ccccn2)SC1 | -3.4 | -10.5 | x | x | 44.1* | x | -14.8%
CCCCC(=O)NC(c1ccc(N(C)C)cc1)c1ccc2cccnc2c1O (stereo not given) | 0.3 | 12.4 | 57.4* | 4.4 | 60.3* | -0.3 | 11.4µM*
CC=Cc1ccc2n(c1=O)C[C@@H]1[C@@H](CO)[C@H](C(=O)NCCOC)[C@H]2N1Cc1ccccc1OC (mixture of isomers) | x | x | -3.6 | -0.8 | x | x | x
O=C(CCc1nc2ccccc2c(=O)[nH]1)Nc1nc(-c2cccs2)cs1 | 6.4 | 3.0 | 0.4 | -8.0 | -3.6 | -0.2 | x
CC1(C)Cc2c(sc3nc4n(-c5ccccc5)c(=O)c(CCC(=O)O)nn4c(=O)c23)CO1 | 2.3 | -4.3 | -4.9 | 1.9 | 57.4* | 0.2 | -8.2%
C[C@H]1CCCCO[C@H](CN(C)C(=O)Nc2ccc(F)cc2)[C@@H](C)CN([C@@H](C)CO)C(=O)c2cc(NS(=O)(=O)c3ccc(Cl)cc3)ccc2O1 | x | -7.3 | -5.4 | -5.4 | + | x | -36.4%[38 µM]
COc1ccc(S(=O)(=O)Nc2ccc3c(c2)C(=O)N([C@H](C)CO)C[C@H](C)[C@H](CN(C)S(=O)(=O)c2ccc(C)cc2)O3)cc1 | x | x | -10.8 | 3.3 | 51.6* | -0.2 | -21.1%[38 µM]
FC(F)(F)c1cnc(C(c2ccccn2)c2ncn[nH]2)c(Cl)c1 (stereo not given) | -1.8 | 4.0 | -0.6 | 9.6 | 62.0* | 0.4 | 58.1µM*
COC(=O)CCCCC1SCC2NC(=O)NC21 (stereo not given) | 2.2 | x | 7.9 | -0.7 | 0.5 | 0.5 | x
O=C(Cc1cccc(NC(=O)C2CCCN(C(=O)C3CC3)C2)c1)Nc1cccc(C(=O)N2CCCCC2)c1 (stereo not given) | 5.4 | 2.9 | -3.5 | 2.4 | -1.0 | 0.5 | x
COc1ccc(C(=O)Cc2nnc(C)s2)c(OC)c1 | -2.4 | -9.5 | x | x | 77.2* | x | -5.2%
C[C@@H]1CN([C@@H](C)CO)C(=O)c2cc(NC(=O)C3CCCCC3)ccc2O[C@@H](C)CCCCO[C@@H]1CN(C)C(=O)NC1CCCCC1 | x | x | 2.5 | -1.6 | + | 0.1 | -5.4%[38 µM]
Cc1cccc(Nc2nc(-c3ccccn3)nnc2-c2ccccc2)n1 | x | x | x | x | x | x | 0.529µM*
COc1cc(CNCc2ccccn2)ccc1OCc1cccc(Cl)c1 | 4.2 | x | 18.3 | 7.4 | 53.2* | 0.1 | -30.9%
C[C@H](CO)N1C[C@H](C)[C@@H](CN(C)C(=O)c2ccc3c(c2)OCO3)Oc2cc(-c3cncnc3)ccc2S1(=O)=O | x | 8.6 | -0.4 | -1.2 | 11.5 | -0.1 | x
O=C(Nc1ccc2c(c1)[C@@H]1C[C@H](CC(=O)N3CCc4ccccc4C3)O[C@@H](CO)[C@@H]1O2)c1ccc2c(c1)OCO2 | x | 8.5 | 0.8 | 0.9 | 51.2* | 0.0 | 49.5µM*
CCC(=O)N1CC2(CCN(Cc3ccccc3Cl)CC2)c2c([nH]c3cc(OC)ccc23)[C@H]1CO | x | -14.5 | 5.6 | 2.5 | x | -0.1 | x
O=C(CC(=O)N/N=C/c1ccccc1O)NCc1cccnc1 | 14.6 | 3.6 | 1.6 | 3.4 | 47.7* | -0.5 | -18.7%
SMILES | PDI inh | FN deposit inh | AF4-AF9 inh | ERp5 inh | ARNT-TACC3 inh | FGF22 binding | AlphaScreen ctr
O=C(N[C@@H]1CC[C@H](CC(=O)N2CCC(Cc3ccccc3)CC2)O[C@H]1CO)c1cnccn1 | x | -4.0 | -1.5 | 2.5 | 1.8 | 0.1 | x
COc1cc(C(=O)NCc2nnc(SCC(=O)Nc3nccs3)o2)cc(OC)c1OC | 0.7 | 2.1 | 0.3 | 2.3 | 69.5* | -0.1 | -15.1%
O=C(O)CSc1cccc2cccnc12 | -6.4 | 4.5 | -1.7 | 2.0 | 60.1* | 0.3 | -17.8%
C[C@@H]1CN([C@H](C)CO)C(=O)c2cc(C3=CCCCC3)cnc2O[C@H]1CN(C)Cc1ccccc1 | x | x | 6.2 | 8.7 | -0.7 | -0.1 | x
COC(=O)c1ccc(C(=O)Nc2nnc(-c3cccnc3)o2)cc1 | x | 2.9 | -0.7 | 4.1 | x | -0.1 | x
CC(C)NC(=O)N1[C@H](CO)[C@@H]2c3ccccc3N(C(=O)c3ccc(F)cc3)C[C@@H]21 | x | x | x | x | -3.1 | x | x
CC(=O)Nc1ccc2c(c1)C(=O)N(C)[C@@H]1CC[C@@H](CC(=O)NCCCN3CCOCC3)O[C@@H]1CO2 | x | -5.2 | -2.4 | x | x | x | x
CSCCC(=O)Nc1nc(-c2ccccn2)cs1 | -2.5 | x | 0.5 | 0.3 | 57.8* | 0.1 | 71.4µM*
NNC(=O)c1ccc(O)cc1O | -1.6 | -0.3 | -2.8 | -1.4 | 55.6* | -0.1 | -8.1%
COCC(=O)Nc1ccc2c(c1)OC[C@@H](C)N(C)C[C@@H](C)[C@H](OC)CN(C)C2=O | x | 1.0 | -1.3 | 0.4 | 8.1 | -0.1 | x
CCN(CC)CCNC(=O)c1ccc(NC(=O)Cc2ccccc2F)cc1 | 2.7 | 17.7 | -0.6 | 4.1 | -4.0 | -0.3 | x
C/C(=C\C(=O)c1ccccc1)Nc1ccc(N2CCOCC2)cc1 | 3.7 | 0.2 | x | x | 39.3* | x | -26.5%
O=C(CN1C(=O)CCC1=O)Nc1nc(-c2ccccn2)cs1 | -8.9 | 2.8 | -2.1 | 2.7 | 59.2* | 0.0 | 34.5µM*
O=C(Nc1nc(-c2ccccn2)cs1)c1ccc(Cl)s1 | -1.1 | -1.6 | 11.3 | -0.7 | 58.8* | -0.2 | 28.1µM*
O=C(N/N=C/c1sc2ccccc2c1O)c1cccc2ccccc12 | -53.4 | x | x | x | 55.0* | x | 68.9µM*
C[C@@H]1CN([C@@H](C)CO)C(=O)Cc2cc(NC(=O)Nc3cccc4ccccc34)ccc2O[C@H]1CN(C)Cc1ccc(Oc2ccccc2)cc1 | x | x | -0.6 | -11.8 | 72.0* | 0.0 | 14.1µM*
C[C@@H]1CCCCO[C@H](CN(C)C(=O)Nc2ccccc2)[C@H](C)CN([C@@H](C)CO)C(=O)c2cc(NC(=O)Nc3cccc4ccccc34)ccc2O1 | x | -5.6 | -4.2 | 1.8 | 1.5 | x | x
COC(=O)C1=C(CS(=O)(=O)c2ccc(OC)c(OC)c2)NC(=O)NC1c1ccc(O)c(OC)c1 (stereo not given) | -5.3 | -5.5 | -11.2 | 4.7 | 0.8 | -0.2 | x
NC(=O)c1[nH]cnc1N | 2.7 | 10.4 | -1.0 | 1.5 | 69.4*! | 0.1 | -7.1%
C[C@H](CO)N1C[C@H](C)[C@@H](CN(C)S(C)(=O)=O)Oc2ccc(NS(C)(=O)=O)cc2C1=O | x | x | -2.4 | -0.2 | -10.0 | -0.1 | x
COc1cccc(CNc2nc(-c3ccccn3)nnc2-c2ccccc2)c1 | x | x | x | x | x | x | 1.64µM*
c1ccc(-c2csc(Nc3nc(-c4ccccn4)nnc3-c3ccccc3)n2)cc1 | x | x | x | x | x | x | 2.17µM*
CC(=O)NC(c1ccc2ccccc2c1)c1ccc2cccnc2c1O (stereo not given) | -0.7 | -10.6 | 3.7 | -3.2 | 61.7* | 0.0 | 15.3µM*
O=C(O)C[C@@H]1CC[C@@H](NC(=O)CCN2CCCCC2)[C@H](CO)O1 | x | 3.0 | -3.4 | -5.3 | x | x | x
CC1(C)CC(=O)C=C(Nc2ccccc2N)C1 | 3.5 | 6.5 | -3.8 | -9.4 | 50.6* | 0.1 | 6.5%
